According to paper PMC5548977 (ESMO Open, 2017):

What was measured:
[1] = tested on: patients with advanced solid tumours; test: Phase I dose-escalation study: adverse events, dose-limiting toxicities, MTD; assay type: in vivo, human
Method in brief: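 Dosing was intravenous on days 1, 8 and 15 every 28 days, with dose by BSA (actual weight) recalculated each cycle. Escalation started at 20 mg/m2 with one patient per level, doubling until ≥grade 2 toxicity, then 3+3, across nine cohorts up to 780 mg/m2, with an expansion cohort at MTD. Dexamethasone 10 mg IV plus IV 5-HT antagonist premedication was recommended. AEs/DLTs were graded by NCI CTCAE V.3.0 and followed 30 days post-treatment.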

[2] = Pharmacokinetics: total ruthenium in plasma by ICP-MS, cycle 1; assay type: in vivo, human
Method in brief: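 Cycle 1 plasma was taken on days 1, 2 and 8, pre-infusion and at 15 min, 30 min, 1, 2, 4, 6–8, 10–12 and 24 hours post-infusion, plus pre-dose day 8. Total ruthenium (free and bound) was measured by ICP-MS. Drug was reconstituted in normal saline and given intravenously over 30 min (<500 mL) or 60–90 min (>500 mL). Parameters were derived from concentration–time data and summarised descriptively.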

[3] = tested on: advanced solid tumours; test: Anti-tumour activity, tumour response by CT; assay type: in vivo, human
Method in brief: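 Adult patients with refractory advanced solid tumours got intravenous infusions on days 1, 8 and 15 of 28-day cycles, at 20–780 mg/m2. CT response assessment was done at baseline and every two cycles per RECIST V.1.1. Disease control was defined as CR, PR or SD. Evaluable patients had at least one response assessment. Treatment continued until confirmed PD. Analysis was descriptive.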

[4] = tested on: GRP78; details: tumour cells; independent preclinical studies; cited from earlier work
[5] = tested on: drug-resistant PDAC cells; details: cited from earlier work
[6] = tested on: metastatic osteosarcoma cells; details: ex vivo lung metastases model; cited from earlier work
[7] = in vitro, combination with different classes of cancer drugs; ref 23 24; cited from earlier work
[8] = ref 9 10, cited from earlier work
[9] = 10 patients with disease control
[10] = efficacy-evaluable population (n=38)

## [Cl][Ru-]([Cl])([Cl])[Cl].[Na+].c1ccc2[nH]ncc2c1.c1ccc2[nH]ncc2c1 [IT-139, sodium trans-(tetrachlorobis(1H-indazole)ruthenate(III))]
[1]; 20 mg/m^2 (n=1)
  Any adverse event, patients: 1
  Maximum severity of adverse event Grade 1, patients: 1
  Related adverse event (related to study drug as assessed by the investigator), patients: 1
[1]; 40 mg/m^2 (n=1)
  Any adverse event, patients: 1
  Maximum severity of adverse event Grade 2, patients: 1
  Related adverse event (related to study drug as assessed by the investigator), patients: 1
[1]; 80 mg/m^2 (n=1)
  Any adverse event, patients: 1
  Maximum severity of adverse event Grade 1, patients: 1
  Related adverse event (related to study drug as assessed by the investigator), patients: 1
[1]; 160 mg/m^2 (n=1)
  Any adverse event, patients: 1
  Maximum severity of adverse event Grade 1, patients: 1
  Related adverse event (related to study drug as assessed by the investigator), patients: 1
[1]; 320 mg/m^2 (n=7)
  Any serious adverse event, patients: 4
  Discontinued treatment due to adverse event, patients: 1
  Maximum severity of adverse event Grade 1, patients: 1
  Maximum severity of adverse event Grade 2, patients: 3
  Maximum severity of adverse event Grade 3, patients: 3
  Maximum severity of adverse event ≥ Grade 3, patients: 3
  Related adverse event (related to study drug as assessed by the investigator), patients: 7
  Related serious adverse event, patients: 1
[1]; 420 mg/m^2 (n=5)
  Any adverse event, patients: 5
  Any serious adverse event, patients: 1
  Discontinued treatment due to adverse event, patients: 2
  Maximum severity of adverse event Grade 1, patients: 1
  Maximum severity of adverse event Grade 2, patients: 2
  Maximum severity of adverse event Grade 3, patients: 2
  Maximum severity of adverse event ≥ Grade 3, patients: 2
  Related adverse event (related to study drug as assessed by the investigator), patients: 4
[1]; 500 mg/m^2 (n=3)
  Any adverse event, patients: 3
  Maximum severity of adverse event Grade 1, patients: 1
  Maximum severity of adverse event Grade 2, patients: 2
  Related adverse event (related to study drug as assessed by the investigator), patients: 2
[1]; 625 mg/m^2 (n=18)
  Any serious adverse event, patients: 6
  Discontinued treatment due to adverse event, patients: 2
  Maximum severity of adverse event Grade 1, patients: 4
  Maximum severity of adverse event Grade 2, patients: 4
  Maximum severity of adverse event Grade 3, patients: 9
  Maximum severity of adverse event Grade 5, patients: 1
  Maximum severity of adverse event ≥ Grade 3, patients: 10
  Related serious adverse event, patients: 1
[1]; 780 mg/m^2
  duration of QTc prolongation after infusion: up to 10 hours
[1]; 780 mg/m^2 (n=9)
  Any adverse event, patients: 9
  Any serious adverse event, patients: 4
  Maximum severity of adverse event Grade 1, patients: 1
  Maximum severity of adverse event Grade 2, patients: 4
  Maximum severity of adverse event Grade 3, patients: 3
  Maximum severity of adverse event Grade 5, patients: 1
  Maximum severity of adverse event ≥ Grade 3, patients: 4
  Related adverse event (related to study drug as assessed by the investigator), patients: 9
  Related serious adverse event, patients: 2
[1]; 20 to 780 mg/m^2
  overall tolerability: well tolerated
[1]; across dose levels
  cumulative toxicity: no evidence of cumulative toxicity
[1]; all dose levels
  drug-related renal toxicity: no evidence of drug-related renal toxicity
[1]; i.v. infusion days 1, 8 and 15 every 28 days
  MTD (maximum-tolerated dose): 625 mg/m^2
[1]; in vivo
  effect on platelets or white blood cells: no effect on platelets or white blood cells
[1]; n=46, all dose levels
  patients with an AE that led to treatment discontinuation: 11%
[1]; no control group, chance effect not excluded
  PR prolongation: evidence for PR prolongation
[1]; over time, all dose levels
  Creatine clearance: stable over time and across all dose levels
[1]; three patients (four blood draws), without any clinical correlates
  serum discolouration at blood draw: discoloured serum, green in colour
[1]; total patients (n=46)
  Any serious adverse event, patients: 15
  Discontinued treatment due to adverse event, patients: 5
  Maximum severity of adverse event Grade 1, patients: 11
  Maximum severity of adverse event Grade 5, patients: 2
  Maximum severity of adverse event ≥ Grade 3, patients: 19
  Related serious adverse event, patients: 4
[2]; across dose levels, may not represent true terminal half-life
  mean half-life (t1/2): 113 h
[2]; across the dose range evaluated (20-780 mg/m^2)
  pharmacokinetic linearity: first-order linear pharmacokinetics
[2]; in vivo
  dose dependence of PK parameters: increased proportionally with dose
  mean total clearance (CLtotal): 164 mL/h
  percentage of the administered dose excreted in the urine (mean): 1.14%
[3]; 8 of 38 efficacy-evaluable patients
  patients with target lesion size reductions: 21%
[3]; [9]
  median duration of disease control: 9 weeks
  range of duration of disease control: 1–98 weeks
[3]; carcinoid patient continued on compassionate use protocol
  duration of SD from initiation of therapy until PD: 54 weeks
[3]; [10]
  number of patients with PR: 1
  number of patients with SD: 9
[3]; one PR and two SDs
  disease control in patients with carcinoid neuroendocrine tumours: three of five patients had disease control
[3]; weekly i.v. days 1, 8 and 15 of every 28-day cycle
  single-agent anti-tumour activity: modest anti-tumour activity
[4]
  effect on stress induction of GRP78: suppressing the stress induction of GRP78 in tumour cells
[5]; PDAC model
  effect on GRP78 chemoresistance: inhibits GRP78 chemoresistance
[5]; in combination with gemcitabine, drug-resistant PDAC cells
  sensitivity to cytotoxic drugs: sensitivity to cytotoxic drugs was restored
[6]
  tumour burden: decrease in tumour burden after treatment
[7]
  synergy in combination: marked synergy

## imidazolium-(trans-DMSO-imidazole-tetrachlororuthenate) [NAMI-A]
[8]; monotherapy, clinic trials
  tolerability: moderately tolerated
[8]; phase I/II combination study with gemcitabine
  activity in combination: less activity in combination than with gemcitabine therapy alone
